The test system of experiment [1] is HT-29. As to the kind of experiment: Antitumor activity against human HT-29 cells xenografted in BALB/c nu mouse assessed as tumor growth level at 100 mg/kg, po administered for 25 consecutive days measured every 3 days during compound dosing relative to control. It counts as functional. Put shortly: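 HT-29 cells (1×10^7) implanted s.c. in right flank of male BALB/c-nu mice aged 5–6 weeks. At about 100 mm³ (day 10), mice randomized 6 per group and dosed orally for 25 consecutive days. Controls received PBS with 5% DMSO. T/C is mean RTV (Vt/V0) treated over control. TGI taken from final tumor weights. Student's two-tailed t test.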
On the technique in general: A xenograft is tissue or cells of one species grown in another, often human tumour cells in immunodeficient mice.

In experiment [2] the target is T1, Vascular endothelial growth factor receptor 2 (Homo sapiens, UniProt P35968). As to the kind of experiment: Inhibition of VEGF-stimulated VEGFR2 phosphorylation in human HUVEC cells at 100 nM preincubated for 2 hrs followed by VEGF stimulation by Western blot analysis. It counts as cell-based. The method, boiled down:
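HUVECs pretreated 2 h with compound or DMSO, then stimulated with VEGF (50 ng/ml). Cells lysed in ice-cold RIPA and protein measured by BCA. Lysates run on SDS-PAGE and immunoblotted for phospho-VEGFR-2, with total VEGFR-2 as loading control. Detection by ECL.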

For experiment [3], the target named is Vascular endothelial growth factor receptor 1 (Homo sapiens, UniProt P17948). As to the kind of experiment: Inhibition of VEGFR-1 (unknown origin) after 40 mins by kinase-Glo assay. Put shortly:
(§1)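 Kinase-Glo luminescent assay run by a contract lab. Compound, kinase, substrate and ATP diluted in kinase buffer and incubated 40 min at room temperature. IC50 obtained by nonlinear regression of normalized dose–response.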

The subject of a further experiment is PC-3. As to the kind of experiment: Antiproliferative activity against human PC3 cells after 72 hrs by MTT assay. The note with it: PC-3, 72 h. In kind it is functional, cell-based. On the technique in general: Formazan colour is commonly taken as a measure of viable cells.
The target of experiment [4] is T1, Vascular endothelial growth factor receptor 2. As to the kind of experiment: Inhibition of VEGFR-2 (unknown origin) at 0.2 uM after 40 mins by kinase-Glo assay relative to control. Put shortly:
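VEGFR-2 tested at a single 200 nM concentration in a Kinase-Glo assay. Compound, kinase, substrate and ATP incubated 40 min at room temperature, then Kinase-Glo reagent added for 15 min and luminescence read. Inhibition rate reported. Replicates n ≥ 2.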

The target of experiment [5] is Protein deacetylase HDAC6 (Homo sapiens, UniProt Q9UBN7). As to the kind of experiment: Inhibition of HDAC6 (unknown origin) using fluorogenic Boc-Lys(acetyl)-AMC as substrate preincubated for 5 mins followed by substrate addition measured after 30 mins by fluorescence-based assay.
Sequence of Protein deacetylase HDAC6 (Q9UBN7 whole entry): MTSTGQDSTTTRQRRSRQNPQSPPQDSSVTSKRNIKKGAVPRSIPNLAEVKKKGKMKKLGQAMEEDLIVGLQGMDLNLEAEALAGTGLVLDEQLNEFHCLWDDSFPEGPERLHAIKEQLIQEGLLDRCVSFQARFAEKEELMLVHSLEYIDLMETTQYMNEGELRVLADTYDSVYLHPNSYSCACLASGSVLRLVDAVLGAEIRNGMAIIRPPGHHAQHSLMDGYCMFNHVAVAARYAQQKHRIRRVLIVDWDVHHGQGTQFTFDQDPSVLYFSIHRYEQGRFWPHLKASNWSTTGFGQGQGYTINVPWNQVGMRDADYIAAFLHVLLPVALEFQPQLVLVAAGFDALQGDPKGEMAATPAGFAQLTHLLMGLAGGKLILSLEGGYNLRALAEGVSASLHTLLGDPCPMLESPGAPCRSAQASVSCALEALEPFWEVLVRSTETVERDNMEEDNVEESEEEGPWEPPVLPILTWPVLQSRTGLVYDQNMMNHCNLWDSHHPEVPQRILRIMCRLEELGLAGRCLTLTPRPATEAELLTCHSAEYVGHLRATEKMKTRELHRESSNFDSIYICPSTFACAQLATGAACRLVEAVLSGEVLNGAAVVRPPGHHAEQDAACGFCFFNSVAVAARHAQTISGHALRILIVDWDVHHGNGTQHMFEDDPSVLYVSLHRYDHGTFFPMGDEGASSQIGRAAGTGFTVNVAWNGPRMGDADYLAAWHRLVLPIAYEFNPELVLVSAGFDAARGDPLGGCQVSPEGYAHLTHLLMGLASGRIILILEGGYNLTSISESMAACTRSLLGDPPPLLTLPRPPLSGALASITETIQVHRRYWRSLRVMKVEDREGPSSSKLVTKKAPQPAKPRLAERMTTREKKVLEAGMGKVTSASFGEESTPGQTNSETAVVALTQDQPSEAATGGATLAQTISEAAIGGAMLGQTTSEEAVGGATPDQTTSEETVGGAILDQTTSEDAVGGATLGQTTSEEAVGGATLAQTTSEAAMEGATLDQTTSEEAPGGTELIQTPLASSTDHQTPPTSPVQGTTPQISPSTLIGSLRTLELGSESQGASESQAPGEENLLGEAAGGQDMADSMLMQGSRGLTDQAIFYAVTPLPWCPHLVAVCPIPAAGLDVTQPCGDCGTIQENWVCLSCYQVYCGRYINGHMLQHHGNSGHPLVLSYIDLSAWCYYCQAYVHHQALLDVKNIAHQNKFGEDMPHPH
The subject of the next experiment is Thoracic aorta. As to the kind of experiment: Antiangiogenic activity in Sprague-Dawley rat thoracic aorta ring assessed as reduction in micro-vessel growth at 5 uM treated every day for 6 days by matrigel-based inverted microscopic analysis relative to control. It counts as functional, tissue-based. The method, boiled down: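 Aortas taken from 4–6-week-old Sprague–Dawley rats, cut into 1-mm rings and embedded in Matrigel. Rings held 30 min at 37 °C, 5% CO2, then treated daily for 6 days with compound or 0.5% DMSO vehicle. Microvessel outgrowth photographed on day 7 at ×200. Three independent experiments.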

Experiment [6] deals with HUVEC. As to the kind of experiment: Antiangiogenic activity in human HUVEC cells assessed as reduction in capillary-like tubular network formation at 0.1 uM after 6 hrs by phase-contrast microscopy. In kind it is functional, cell-based. The method, boiled down: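 HUVECs trypsinized and seeded at 40000/well on Matrigel polymerized 0.5 h at 37 °C. Cells held 6 h at 37 °C in M199 with 5% FBS, with compound or DMSO. Tube formation viewed and photographed by phase-contrast microscopy at 200 magnification. Three independent experiments.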

The next experiment deals with AGS. As to the kind of experiment: Antiproliferative activity against human AGS cells after 72 hrs by MTT assay. It counts as functional, cell-based.
Experiment [7] addresses T1, Vascular endothelial growth factor receptor 2. As to the kind of experiment: Inhibition of VEGFR-2 (unknown origin) after 40 mins by kinase-Glo assay. The method, boiled down:
as §1

The subject of the next experiment is KG-1. As to the kind of experiment: Antiproliferative activity against human KG1 cells after 72 hrs by MTT assay. The note with it: KG-1, 72 h. It counts as functional, cell-based.
In experiment [8] the test system is HUVEC. As to the kind of experiment: Cytotoxicity activity against HUVEC after 72 hrs by MTT assay. The note with it: Homo sapiens. In kind it is cell-based. Put shortly: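 HUVECs kept in RPMI1640 with 10% FBS at 37 °C, 5% CO2. Cells seeded the day before, grown 12 h, then exposed to a range of compound concentrations for 72 h. Then 0.5% MTT added for 4 h, formazan dissolved in DMSO, and absorbance read at 570 nm.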

In a further experiment the target is Histone deacetylase 2 (Homo sapiens, UniProt Q92769).
The target in another experiment is Histone deacetylase. It counts as protein assay, Homo sapiens.
For experiment [9], the target named is Histone deacetylase 1/2/3 (Homo sapiens) (UniProt Q13547+O15379+Q92769). Conditions: HeLa, at 100 nM.
The subject of the next experiment is HEL. As to the kind of experiment: Antiproliferative activity against human HEL cells after 72 hrs by MTT assay. In kind it is functional, cell-based.
For another experiment, the target named is Histone deacetylase 8 (Homo sapiens, UniProt Q9BY41). As to the kind of experiment: Inhibition of HDAC8 (unknown origin) using fluorogenic Boc-Lys(trifluoroacetyl)-AMC as substrate preincubated for 5 mins followed by substrate addition measured after 30 mins by fluorescence-based assay.
A further experiment concerns HeLa. As to the kind of experiment: Antiproliferative activity against human HeLa cells after 72 hrs by MTT assay. In kind it is functional, cell-based.
The test system of another experiment is MOLT-4. As to the kind of experiment: Antiproliferative activity against human MOLT4 cells after 72 hrs by MTT assay. In kind it is functional, cell-based. The note with it: MOLT-4, 72 h.
The test system of another experiment is MDA-MB-231. As to the kind of experiment: Antiproliferative activity against human MDA-MB-231 cells after 72 hrs by MTT assay. It counts as functional, cell-based. Conditions: MDA-MB-231, 72 h.
For experiment [10], the target named is Platelet-derived growth factor receptor beta (Homo sapiens, UniProt P09619). As to the kind of experiment: Inhibition of PDGFRbeta (unknown origin) after 40 mins by kinase-Glo assay. Put shortly: as §1
For orientation: Kinase-Glo reads ATP consumption through a luciferase reaction.

The subject of the next experiment is HT-1080. As to the kind of experiment: Antiproliferative activity against human HT1080 cells after 72 hrs by MTT assay. It counts as functional, cell-based. The note with it: HT-1080, 72 h.
The target in experiment [11] is Vascular endothelial growth factor receptor 3 (Homo sapiens, UniProt P35916). As to the kind of experiment: Inhibition of VEGFR-3 (unknown origin) after 40 mins by kinase-Glo assay.
Experiment [12] deals with Macrophage colony-stimulating factor 1 receptor (Homo sapiens, UniProt P07333). As to the kind of experiment: Inhibition of C-fms (unknown origin) after 40 mins by kinase-Glo assay.
The next experiment concerns ACHN. As to the kind of experiment: Antiproliferative activity against human ACHN cells after 72 hrs by MTT assay. It counts as functional, cell-based.
Another experiment relates to K562. As to the kind of experiment: Antiproliferative activity against human K562 cells after 72 hrs by MTT assay. The note with it: K562, 72 h. In kind it is functional, cell-based.
In experiment [13] the target is Fibroblast growth factor receptor 1 (Homo sapiens, UniProt P11362). As to the kind of experiment: Inhibition of FGFR1 (unknown origin) after 40 mins by kinase-Glo assay.
The test system of experiment [14] is HT-29. As to the kind of experiment: Antiproliferative activity against human HT-29 cells after 72 hrs by MTT assay. In kind it is functional, cell-based. The note with it: HT-29, 72 h.
Experiment [15] has as its target Mast/stem cell growth factor receptor Kit (Homo sapiens, UniProt P10721). As to the kind of experiment: Inhibition of C-kit (unknown origin) after 40 mins by kinase-Glo assay. The method, boiled down: as §1

The source of these data is ChEMBL document CHEMBL4190394, “Discovery of Novel Pazopanib-Based HDAC and VEGFR Dual Inhibitors Targeting Cancer Epigenetics and Angiogenesis Simultaneously” (J Med Chem, 2018).

Each structure is given as a SMILES string. pIC50: −log10 of the molar value. Activity calls are given as the source filed them. No cut-off for these calls is given here. A value given as a limit tells only on which side of the number the result lay.

T1 sequence (P35968 whole entry): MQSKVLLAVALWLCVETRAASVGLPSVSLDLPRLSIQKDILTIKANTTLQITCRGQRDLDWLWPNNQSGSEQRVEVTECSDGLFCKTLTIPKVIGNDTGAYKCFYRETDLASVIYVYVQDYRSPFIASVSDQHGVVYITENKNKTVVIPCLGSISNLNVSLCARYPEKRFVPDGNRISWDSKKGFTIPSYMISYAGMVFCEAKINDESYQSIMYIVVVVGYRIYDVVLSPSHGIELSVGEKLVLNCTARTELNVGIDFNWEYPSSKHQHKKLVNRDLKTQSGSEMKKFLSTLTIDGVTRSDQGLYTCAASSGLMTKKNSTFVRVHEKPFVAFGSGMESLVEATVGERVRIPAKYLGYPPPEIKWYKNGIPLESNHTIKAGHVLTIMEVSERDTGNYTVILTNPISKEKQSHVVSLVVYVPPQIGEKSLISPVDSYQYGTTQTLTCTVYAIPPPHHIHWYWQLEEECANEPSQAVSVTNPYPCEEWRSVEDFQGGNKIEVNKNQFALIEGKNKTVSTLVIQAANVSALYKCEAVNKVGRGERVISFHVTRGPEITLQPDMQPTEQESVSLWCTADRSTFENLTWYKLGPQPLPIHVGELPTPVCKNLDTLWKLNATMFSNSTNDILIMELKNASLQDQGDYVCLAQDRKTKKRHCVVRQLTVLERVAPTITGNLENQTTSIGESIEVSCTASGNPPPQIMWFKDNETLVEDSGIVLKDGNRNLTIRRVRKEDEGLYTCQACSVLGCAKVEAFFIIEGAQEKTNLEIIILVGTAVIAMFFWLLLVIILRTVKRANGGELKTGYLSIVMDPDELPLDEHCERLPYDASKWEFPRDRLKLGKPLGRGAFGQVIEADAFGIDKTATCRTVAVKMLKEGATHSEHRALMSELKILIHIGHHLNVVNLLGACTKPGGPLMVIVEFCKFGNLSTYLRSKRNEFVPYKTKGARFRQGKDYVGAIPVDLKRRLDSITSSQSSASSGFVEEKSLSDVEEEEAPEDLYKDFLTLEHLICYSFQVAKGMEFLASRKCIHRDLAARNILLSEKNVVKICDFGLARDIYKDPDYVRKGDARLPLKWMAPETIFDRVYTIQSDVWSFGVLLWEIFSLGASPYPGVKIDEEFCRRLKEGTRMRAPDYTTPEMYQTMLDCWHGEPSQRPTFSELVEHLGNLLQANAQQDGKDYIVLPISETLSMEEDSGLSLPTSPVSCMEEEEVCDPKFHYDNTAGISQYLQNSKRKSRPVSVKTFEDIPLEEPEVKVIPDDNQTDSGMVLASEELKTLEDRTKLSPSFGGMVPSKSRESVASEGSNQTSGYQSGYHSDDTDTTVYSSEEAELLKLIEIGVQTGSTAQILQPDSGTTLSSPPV
Sequence of Vascular endothelial growth factor receptor 1 (P17948 whole entry): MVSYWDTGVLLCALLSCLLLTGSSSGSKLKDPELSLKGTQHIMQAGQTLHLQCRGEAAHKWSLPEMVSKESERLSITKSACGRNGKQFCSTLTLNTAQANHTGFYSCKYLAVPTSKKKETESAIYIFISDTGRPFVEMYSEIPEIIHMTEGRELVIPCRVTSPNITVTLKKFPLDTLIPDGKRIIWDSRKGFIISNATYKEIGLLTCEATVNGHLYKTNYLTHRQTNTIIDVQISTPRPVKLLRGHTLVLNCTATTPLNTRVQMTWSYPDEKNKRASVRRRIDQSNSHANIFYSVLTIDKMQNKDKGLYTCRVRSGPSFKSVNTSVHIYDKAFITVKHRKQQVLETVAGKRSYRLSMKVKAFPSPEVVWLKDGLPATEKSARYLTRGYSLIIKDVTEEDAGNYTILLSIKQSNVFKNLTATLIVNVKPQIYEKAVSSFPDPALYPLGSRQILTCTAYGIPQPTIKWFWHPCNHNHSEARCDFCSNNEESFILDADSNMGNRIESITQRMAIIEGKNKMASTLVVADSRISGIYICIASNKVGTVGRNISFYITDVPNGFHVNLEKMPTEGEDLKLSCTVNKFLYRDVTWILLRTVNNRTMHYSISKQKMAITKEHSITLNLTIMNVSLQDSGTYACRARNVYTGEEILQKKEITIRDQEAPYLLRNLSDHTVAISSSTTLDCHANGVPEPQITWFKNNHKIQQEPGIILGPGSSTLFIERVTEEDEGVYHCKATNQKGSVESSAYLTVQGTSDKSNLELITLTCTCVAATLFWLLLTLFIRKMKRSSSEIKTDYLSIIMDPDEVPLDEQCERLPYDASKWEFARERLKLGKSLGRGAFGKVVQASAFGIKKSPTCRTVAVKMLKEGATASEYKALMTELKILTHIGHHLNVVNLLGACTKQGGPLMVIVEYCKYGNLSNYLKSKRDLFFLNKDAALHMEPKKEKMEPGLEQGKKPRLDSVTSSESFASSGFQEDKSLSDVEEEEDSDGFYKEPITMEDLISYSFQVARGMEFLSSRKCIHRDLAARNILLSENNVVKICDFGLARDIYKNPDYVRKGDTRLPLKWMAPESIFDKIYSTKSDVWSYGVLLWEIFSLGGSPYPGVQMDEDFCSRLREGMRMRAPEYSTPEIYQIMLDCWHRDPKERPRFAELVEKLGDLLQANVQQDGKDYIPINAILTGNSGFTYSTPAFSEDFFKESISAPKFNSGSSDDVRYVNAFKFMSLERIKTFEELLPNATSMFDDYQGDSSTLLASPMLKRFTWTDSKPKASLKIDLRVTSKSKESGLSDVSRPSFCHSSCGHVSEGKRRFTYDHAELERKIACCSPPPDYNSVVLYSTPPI
Sequence of Mast/stem cell growth factor receptor Kit (P10721 whole entry): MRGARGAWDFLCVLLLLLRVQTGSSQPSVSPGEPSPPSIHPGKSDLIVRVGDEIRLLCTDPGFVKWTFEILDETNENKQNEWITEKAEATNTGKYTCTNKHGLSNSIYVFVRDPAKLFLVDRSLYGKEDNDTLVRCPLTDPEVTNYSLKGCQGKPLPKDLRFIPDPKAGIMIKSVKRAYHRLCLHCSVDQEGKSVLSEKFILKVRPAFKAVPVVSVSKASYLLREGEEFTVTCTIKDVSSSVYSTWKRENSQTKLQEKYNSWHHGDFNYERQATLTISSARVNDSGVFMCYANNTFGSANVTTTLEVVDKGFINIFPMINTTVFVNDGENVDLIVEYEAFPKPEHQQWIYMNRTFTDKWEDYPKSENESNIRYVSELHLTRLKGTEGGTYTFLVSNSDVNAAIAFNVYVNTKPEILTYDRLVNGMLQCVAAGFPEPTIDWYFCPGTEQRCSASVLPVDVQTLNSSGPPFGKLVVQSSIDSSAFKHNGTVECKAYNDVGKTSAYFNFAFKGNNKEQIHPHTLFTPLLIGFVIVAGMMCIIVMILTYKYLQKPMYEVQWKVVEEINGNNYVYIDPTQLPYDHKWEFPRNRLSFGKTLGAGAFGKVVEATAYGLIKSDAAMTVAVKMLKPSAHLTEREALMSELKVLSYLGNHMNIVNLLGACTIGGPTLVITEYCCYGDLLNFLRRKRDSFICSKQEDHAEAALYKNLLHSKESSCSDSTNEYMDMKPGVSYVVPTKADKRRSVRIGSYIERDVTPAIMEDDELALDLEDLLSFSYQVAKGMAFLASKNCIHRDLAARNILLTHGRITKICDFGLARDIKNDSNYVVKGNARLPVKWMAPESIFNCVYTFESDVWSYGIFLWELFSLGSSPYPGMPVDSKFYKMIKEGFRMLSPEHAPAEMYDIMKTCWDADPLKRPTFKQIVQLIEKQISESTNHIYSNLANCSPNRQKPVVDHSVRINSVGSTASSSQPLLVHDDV

With `O=C(CCCCCCC(=O)Nc1ccccc1)NO` [VORINOSTAT], in the experiment on HT-29 [1], the T/C amounted to 66%. In addition, the inhibition result in experiment [2] was “inactive”.
Regarding `Cc1c2ccc(N(C)c3ccnc(Nc4ccc(C(=O)NCCCCCCC(=O)NO)cc4)n3)cc2nn1C`, the negative-log IC50 (pIC50) in experiment [3] is 7.46; with PC-3, 5.77; in experiment [5], 7.14; with AGS it was 5.35; in experiment [7] it was 7.34; in the experiment on KG-1 it was 5.80. Also, the pIC50 with HUVEC [8] was 4.68; on Histone deacetylase 2, 6.42; in the experiment on HEL it was 5.55; against Histone deacetylase 8 it was 5.78; with HeLa, 5.36; with MOLT-4, 6.51. The negative-log IC50 (pIC50) is 5.53 in the experiment on MDA-MB-231; 6.95 in experiment [10]; 5.71 in the experiment with HT-1080; 6.95 in [11]; 6.24 in [12]; less than 5.30 with ACHN. Also, the negative logarithm of the IC50 (pIC50) is 6.00 with K562, 6.39 in experiment [13], 5.60 in the experiment on HT-29 [14] and 6.79 in [15]. The inhibition in experiment [4] came out at 93%. Besides, the outcome in the experiment on Thoracic aorta and in the experiment on HUVEC [6] was Active. In addition, the IC50 against Histone deacetylase came out at 3.3 nM. Moreover, the inhibition entry in experiment [9] and in experiment [2] was “Active” throughout.

As usually defined, the T/C is the ratio of treated to control. As usually defined, the inhibition is the drop in the measured response relative to a control, in per cent. The term pIC50 denotes the IC50 on a negative log10 scale, so that one unit is a factor of ten. Read a low pIC50 as a high IC50. Usually IC50 stands for the midpoint of a concentration-inhibition curve. The low end stands for greater potency in that assay, the high end for weaker potency in that assay.
